{"source": "BindingDB's records for doi:10.1021/jm00109a027", "about": "(University of Minnesota, 1991)", "key": {"[1]": {"biological_target": "Kappa-type opioid receptor (Cavia porcellus, UniProt P41144)", "sequence (P41144 whole entry)": "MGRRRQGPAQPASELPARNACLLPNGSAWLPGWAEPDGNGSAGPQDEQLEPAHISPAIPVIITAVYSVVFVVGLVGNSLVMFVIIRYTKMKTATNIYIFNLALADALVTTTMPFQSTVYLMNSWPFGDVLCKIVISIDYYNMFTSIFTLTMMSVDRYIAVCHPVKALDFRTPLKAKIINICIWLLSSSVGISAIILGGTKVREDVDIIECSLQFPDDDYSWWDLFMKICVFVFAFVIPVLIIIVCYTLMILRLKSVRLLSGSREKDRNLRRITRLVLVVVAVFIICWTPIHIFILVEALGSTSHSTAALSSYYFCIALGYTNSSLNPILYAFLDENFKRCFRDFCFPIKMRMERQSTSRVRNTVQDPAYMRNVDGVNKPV", "assay": "Compound was evaluated for the binding affinity to opioid receptor kappa using [3H]-EK as radioligand in guinea pig brain membrane", "procedure,_shortened": "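Radioligand displacement in guinea pig brain membranes, modified from an earlier published method. [3H]EK was used with 1 μM DAMGO present to block μ sites.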"}, "[2]": {"biological_target": "Mu-type opioid receptor (Cavia porcellus, UniProt P97266)", "sequence (P97266 whole entry)": "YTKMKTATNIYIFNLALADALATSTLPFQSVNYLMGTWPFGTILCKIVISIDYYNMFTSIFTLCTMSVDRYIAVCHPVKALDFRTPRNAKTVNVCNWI", "assay": "Compound was evaluated for the binding affinity to Opioid receptor mu using [3H]DAMGO as radioligand in guinea pig brain membrane"}, "[3]": {"assay": "Compound was evaluated for the binding affinity to opioid receptor delta"}}}
{"compound": "Oc1ccc2c3c1O[C@H]1c4nc5ccccc5nc4C[C@@]4(O)[C@@H](C2)N(CC2CC2)CC[C@]314", "values": [{"measurement": "Ki", "setting": "[1]", "result": 191, "unit": "nM"}, {"measurement": "Ki", "setting": "[2]", "result": 7.3, "unit": "nM"}]}
{"compound": "Cn1c2c(c3c1[C@@H]1Oc4c(O)ccc5c4[C@@]14CCN(CC1CC1)[C@H](C5)[C@]4(O)C3)CCCC2", "values": [{"measurement": "Ki", "setting": "[1]", "result": 203, "unit": "nM"}, {"measurement": "Ki", "setting": "[2]", "result": 16.8, "unit": "nM"}]}
{"compound": "Oc1ccc2c3c1O[C@H]1C(c4ccccc4)=CC[C@@]4(O)[C@@H](C2)N(CC2CC2)CC[C@]314", "values": [{"measurement": "Ki", "setting": "[1]", "result": 0.01, "unit": "nM"}, {"measurement": "Ki", "setting": "[2]", "result": 0.005, "unit": "nM"}]}
{"compound": "Oc1ccc2c3c1O[C@H]1C(c4c[nH]c5ccccc45)=CC[C@@]4(O)C(C2)N(CC2CC2)CC[C@]314", "note": "[4-cyclopropylmethyl-14-(1H-3-indolyl)-(1S,13S,17S)-12-oxa-4-azapentacyclo[9.6.1.01,13.05,17.07,18]octadeca-7(18),8,10,14-tetraene-10,17-diol]", "values": [{"measurement": "Ki", "setting": "[3]", "result": 0.99, "unit": "nM"}]}
{"compound": "Oc1ccc2c3c1O[C@H]1c4oc5ccccc5c4C[C@@]4(O)[C@@H](C2)N(CC2CC2)CC[C@]314", "note": "[CAS_111555-58-9]", "values": [{"measurement": "Ki", "setting": "[1]", "result": 154, "unit": "nM"}, {"measurement": "Ki", "setting": "[2]", "result": 18.8, "unit": "nM"}]}
